{
  "source": "ChEMBL document CHEMBL1149250",
  "about": "“Optimization of protein kinase CK2 inhibitors derived from 4,5,6,7-tetrabromobenzimidazole” (J Med Chem, 2004)",
  "key": {"[1]": {"test_system": "Jurkat", "assay": "Inhibition of cell viability in Jurkat T cells after 24 hrs by MTT method", "type": "functional, cell-based", "settings": "Homo sapiens", "outline": "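Human Jurkat T-leukemia cells, grown in RPMI-1640 with 10% FCS, were resuspended at 10⁶ cells/mL in medium with 1% FCS. They were exposed to increasing compound concentrations for 24 h at 37 °C. Controls received DMSO (0.5% v/v), set as 100% viability. Viability was read by MTT. Values are means ± SEM of three separate experiments; DC50 was taken as the concentration halving viability.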"}, "[2]": {"test_system": "Jurkat", "assay": "Induction of mitochondrial depolarization in Jurkat T cells up to 10 uM", "type": "functional, cell-based", "settings": "Homo sapiens"}, "[3]": {"target": "T1, Dual specificity tyrosine-phosphorylation-regulated kinase 1A (Homo sapiens, UniProt Q13627)", "assay": "Inhibition of DYRK1A"}, "[4]": {"target": "T2, Dual specificity mitogen-activated protein kinase kinase 1 (Homo sapiens, UniProt Q02750)", "T2 sequence (Q02750 whole entry)": "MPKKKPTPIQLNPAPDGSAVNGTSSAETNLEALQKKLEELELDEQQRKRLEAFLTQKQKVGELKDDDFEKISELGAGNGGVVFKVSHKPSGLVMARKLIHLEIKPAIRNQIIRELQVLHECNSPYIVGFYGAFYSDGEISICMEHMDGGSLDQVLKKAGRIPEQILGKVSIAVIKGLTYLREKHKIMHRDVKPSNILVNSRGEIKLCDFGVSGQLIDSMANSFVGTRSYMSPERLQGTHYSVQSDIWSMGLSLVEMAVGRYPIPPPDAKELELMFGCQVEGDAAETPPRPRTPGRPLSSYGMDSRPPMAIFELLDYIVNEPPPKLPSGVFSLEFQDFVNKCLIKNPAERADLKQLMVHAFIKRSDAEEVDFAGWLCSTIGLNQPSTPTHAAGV", "assay": "Inhibition of MKK1"}, "[5]": {"target": "T3, Ribosomal protein S6 kinase alpha-1 (Homo sapiens, UniProt Q15418)", "T3 sequence (Q15418 whole entry)": "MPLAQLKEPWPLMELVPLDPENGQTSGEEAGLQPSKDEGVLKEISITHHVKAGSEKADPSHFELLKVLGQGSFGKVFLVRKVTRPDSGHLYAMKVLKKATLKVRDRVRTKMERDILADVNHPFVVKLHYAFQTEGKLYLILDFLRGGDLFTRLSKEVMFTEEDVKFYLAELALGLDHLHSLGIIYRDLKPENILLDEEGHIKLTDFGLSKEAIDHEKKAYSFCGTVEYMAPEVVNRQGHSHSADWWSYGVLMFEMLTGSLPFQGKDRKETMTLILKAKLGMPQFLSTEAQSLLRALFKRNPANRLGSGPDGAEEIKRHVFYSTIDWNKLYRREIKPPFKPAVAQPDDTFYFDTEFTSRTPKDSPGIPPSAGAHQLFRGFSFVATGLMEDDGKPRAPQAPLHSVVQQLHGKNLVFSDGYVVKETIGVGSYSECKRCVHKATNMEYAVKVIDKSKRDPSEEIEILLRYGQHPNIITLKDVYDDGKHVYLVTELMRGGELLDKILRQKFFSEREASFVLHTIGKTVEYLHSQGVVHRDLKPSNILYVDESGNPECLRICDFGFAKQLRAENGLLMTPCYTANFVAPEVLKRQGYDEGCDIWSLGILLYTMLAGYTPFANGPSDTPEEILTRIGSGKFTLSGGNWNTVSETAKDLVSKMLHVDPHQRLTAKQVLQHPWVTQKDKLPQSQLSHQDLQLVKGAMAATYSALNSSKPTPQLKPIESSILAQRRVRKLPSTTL", "assay": "Inhibition of MAPKAPK1a"}, "[6]": {"target": "Serine/threonine-protein kinase Sgk1 (Homo sapiens, UniProt O00141)", "assay": "Inhibition of SGK"}, "[7]": {"target": "Cyclin-dependent kinase 2/cyclin A (Homo sapiens, UniProt P24941)", "assay": "Inhibition of CDK2/Cyclin A", "type": "protein-complex assay"}, "[8]": {"test_system": "Jurkat", "assay": "Induction of caspase activation assessed as PARP cleavage in Jurkat T cells", "type": "functional, cell-based", "settings": "Homo sapiens", "outline": "(§1)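 Jurkat T cells suspended at 10⁶ cells/mL in RPMI-1640 with 1% fetal calf serum, treated 14 h at 37 °C with 5 or 10 μM compound; untreated cells as control, 50 ng/mL anti-Fas as apoptotic control. Cells lysed in hypo-osmotic buffer; caspase activation read by Western blot as degradation of HS1 (full length and major fragment) and PARP.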"}, "[9]": {"test_system": "Jurkat", "assay": "Induction of caspase activation assessed as HS1 protein cleavage in Jurkat T cells", "type": "functional, cell-based", "settings": "Homo sapiens", "outline": "as §1"}, "[10]": {"target": "Casein kinase I (Homo sapiens) (UniProt Q9HCP0+P78368+P48730+P49674+P48729)", "assay": "Residual activity of CK1 at 10 uM relative to control"}, "[11]": {"target": "Tyrosine-protein kinase Lyn (Homo sapiens) (UniProt P07948)", "sequence (P07948 2-512 limits assumed)": "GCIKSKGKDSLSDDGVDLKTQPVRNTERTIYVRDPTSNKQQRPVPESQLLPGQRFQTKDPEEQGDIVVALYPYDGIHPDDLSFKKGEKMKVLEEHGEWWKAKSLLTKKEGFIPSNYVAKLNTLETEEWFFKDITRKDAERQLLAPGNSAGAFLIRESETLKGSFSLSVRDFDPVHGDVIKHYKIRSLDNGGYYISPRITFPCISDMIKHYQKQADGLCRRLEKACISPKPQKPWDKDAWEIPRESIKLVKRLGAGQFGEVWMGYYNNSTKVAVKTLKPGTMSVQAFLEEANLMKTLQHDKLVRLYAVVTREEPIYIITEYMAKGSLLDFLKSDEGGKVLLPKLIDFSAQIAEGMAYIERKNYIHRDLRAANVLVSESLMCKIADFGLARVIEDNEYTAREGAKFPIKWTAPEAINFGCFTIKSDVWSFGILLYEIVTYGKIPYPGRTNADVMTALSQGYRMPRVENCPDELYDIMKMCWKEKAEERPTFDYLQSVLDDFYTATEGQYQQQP", "assay": "Residual activity of Lyn at 10 uM relative to control"}, "[12]": {"target": "Tyrosine-protein kinase SYK (Rattus norvegicus) (UniProt Q64725)", "assay": "Residual activity of Syk at 10 uM relative to control"}, "[13]": {"target": "Ribosomal protein S6 kinase alpha-5 (Homo sapiens) (UniProt O75582)", "assay": "Residual activity of MSK1 at 10 uM relative to control"}, "[14]": {"target": "MAP kinase-activated protein kinase 5 (Homo sapiens) (UniProt Q8IW41)", "assay": "Residual activity of PRAK at 10 uM relative to control"}, "[15]": {"target": "Ribosomal protein S6 kinase beta-1 (Homo sapiens) (UniProt P23443)", "assay": "Residual activity of S6K1 at 10 uM relative to control"}, "[16]": {"target": "Mitogen-activated protein kinase 12 (Homo sapiens) (UniProt P53778)", "assay": "Residual activity of SAPK3/p38gamma relative to control"}, "[17]": {"target": "T3, Ribosomal protein S6 kinase alpha-1", "assay": "Residual activity of MAPKAPK1a at 10 uM relative to control"}, "[18]": {"species": "Homo sapiens", "assay": "Inhibition of phosphorylase kinase at 10 uM relative to control"}, "[19]": {"target": "Mitogen-activated protein kinase 13 (Homo sapiens) (UniProt O15264)", "sequence (O15264 whole entry)": "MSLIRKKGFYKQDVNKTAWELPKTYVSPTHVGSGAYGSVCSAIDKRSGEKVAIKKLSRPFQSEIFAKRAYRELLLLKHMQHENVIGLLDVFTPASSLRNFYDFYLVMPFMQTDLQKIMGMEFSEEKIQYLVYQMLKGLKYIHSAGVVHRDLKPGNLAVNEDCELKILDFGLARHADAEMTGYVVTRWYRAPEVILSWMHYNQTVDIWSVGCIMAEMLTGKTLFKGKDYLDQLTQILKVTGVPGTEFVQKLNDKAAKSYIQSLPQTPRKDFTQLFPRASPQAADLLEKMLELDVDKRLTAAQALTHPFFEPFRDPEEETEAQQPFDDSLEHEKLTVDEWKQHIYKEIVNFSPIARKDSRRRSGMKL", "assay": "Residual activity of SAPK4/p38delta at 10 uM relative to control"}, "[20]": {"target": "cAMP-dependent protein kinase (PKA) (Homo sapiens) (UniProt P22694+P17612+P22612)", "assay": "Inhibition of PKA at 10 uM relative to control; values are per cent of control"}, "[21]": {"target": "Serine/threonine-protein kinase Sgk1 (Homo sapiens) (UniProt O00141)", "assay": "Inhibition of SGK at 10 uM relative to control; values are per cent of control"}, "[22]": {"target": "Tyrosine-protein kinase Lck (Homo sapiens) (UniProt P06239)", "sequence (P06239 2-509 limits assumed)": "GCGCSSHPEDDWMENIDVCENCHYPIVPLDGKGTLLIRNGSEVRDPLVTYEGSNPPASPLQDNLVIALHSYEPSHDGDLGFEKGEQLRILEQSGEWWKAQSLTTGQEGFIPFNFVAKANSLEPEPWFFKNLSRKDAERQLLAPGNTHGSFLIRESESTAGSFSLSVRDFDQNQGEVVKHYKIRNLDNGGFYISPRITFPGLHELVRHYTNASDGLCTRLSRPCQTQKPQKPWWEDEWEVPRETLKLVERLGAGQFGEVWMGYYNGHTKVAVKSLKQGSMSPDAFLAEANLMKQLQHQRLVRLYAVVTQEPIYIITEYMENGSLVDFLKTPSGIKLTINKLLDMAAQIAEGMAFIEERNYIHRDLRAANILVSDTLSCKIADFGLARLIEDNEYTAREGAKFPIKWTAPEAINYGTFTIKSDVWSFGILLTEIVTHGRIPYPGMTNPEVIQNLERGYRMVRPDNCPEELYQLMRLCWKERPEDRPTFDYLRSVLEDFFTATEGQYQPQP", "assay": "Inhibition of Lck at 10 uM relative to control; values are per cent of control"}, "[23]": {"target": "T2, Dual specificity mitogen-activated protein kinase kinase 1", "assay": "Inhibition of MKK1 at 10 uM relative to control; values are per cent of control"}, "[24]": {"target": "3-phosphoinositide-dependent protein kinase 1 (Homo sapiens) (UniProt O15530)", "sequence (O15530 whole entry)": "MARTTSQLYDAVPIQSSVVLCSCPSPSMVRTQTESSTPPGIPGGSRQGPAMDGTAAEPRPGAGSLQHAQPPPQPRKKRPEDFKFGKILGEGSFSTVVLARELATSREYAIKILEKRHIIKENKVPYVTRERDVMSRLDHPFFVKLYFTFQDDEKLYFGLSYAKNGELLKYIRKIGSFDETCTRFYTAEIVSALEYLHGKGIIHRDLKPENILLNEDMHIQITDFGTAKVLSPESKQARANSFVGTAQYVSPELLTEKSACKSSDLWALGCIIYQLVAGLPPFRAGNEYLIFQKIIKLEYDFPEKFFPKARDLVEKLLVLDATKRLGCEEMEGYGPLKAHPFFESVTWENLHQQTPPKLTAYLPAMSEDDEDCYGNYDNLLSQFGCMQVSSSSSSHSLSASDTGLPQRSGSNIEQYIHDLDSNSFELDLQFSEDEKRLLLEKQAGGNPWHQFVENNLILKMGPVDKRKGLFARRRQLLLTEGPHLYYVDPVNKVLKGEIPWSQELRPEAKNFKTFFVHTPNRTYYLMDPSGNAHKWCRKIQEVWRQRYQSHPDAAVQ", "assay": "Inhibition of PDK1 at 10 uM relative to control; values are per cent of control"}, "[25]": {"target": "AMP-activated protein kinase (AMPK) alpha-1/beta-1/gamma-1 (Homo sapiens) (UniProt P54619+Q9Y478+Q13131)", "assay": "Inhibition of AMPK at 10 uM relative to control; values are per cent of control"}, "[26]": {"species": "Homo sapiens", "assay": "Inhibition of PP2A at 10 uM relative to control; values are per cent of control"}, "[27]": {"target": "Rho-associated protein kinase 2 (Homo sapiens) (UniProt O75116)", "assay": "Inhibition of ROCK2 at 10 uM relative to control; values are per cent of control"}, "[28]": {"target": "EKC/KEOPS complex subunit BUD32 (Saccharomyces cerevisiae S288c) (UniProt P53323)", "assay": "Inhibition of PiD261 at 10 uM relative to control; values are per cent of control"}, "[29]": {"target": "T1, Dual specificity tyrosine-phosphorylation-regulated kinase 1A", "assay": "Inhibition of DYRK1A at 10 uM relative to control; values are per cent of control"}, "[30]": {"target": "Glycogen synthase kinase-3 beta (Homo sapiens) (UniProt P49841)", "assay": "Inhibition of GSKbeta at 10 uM relative to control; values are per cent of control"}, "[31]": {"target": "Serine/threonine-protein kinase Chk1 (Homo sapiens) (UniProt O14757)", "assay": "Inhibition of at CHK1 at 10 uM relative to control; values are per cent of control"}, "[32]": {"target": "MAP kinase-activated protein kinase 2 (Homo sapiens) (UniProt P49137)", "sequence (P49137 whole entry, looked up)": "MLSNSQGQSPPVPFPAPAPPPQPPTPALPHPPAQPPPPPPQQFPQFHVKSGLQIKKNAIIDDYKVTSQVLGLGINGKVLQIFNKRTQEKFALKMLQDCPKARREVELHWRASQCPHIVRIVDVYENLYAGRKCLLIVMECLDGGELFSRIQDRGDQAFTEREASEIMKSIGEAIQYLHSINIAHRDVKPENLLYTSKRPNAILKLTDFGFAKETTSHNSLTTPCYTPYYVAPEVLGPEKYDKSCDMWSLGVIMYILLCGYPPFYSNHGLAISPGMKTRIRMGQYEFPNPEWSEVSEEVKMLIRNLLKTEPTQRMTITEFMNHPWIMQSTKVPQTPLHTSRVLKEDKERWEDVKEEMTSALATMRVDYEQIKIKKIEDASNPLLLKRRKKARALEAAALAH", "assay": "Inhibition of MAPKAPK2 at 10 uM relative to control; values are per cent of control"}, "[33]": {"target": "Protein kinase C alpha type (Homo sapiens) (UniProt P17252)", "assay": "Inhibition of PKCalpha at 10 uM relative to control; values are per cent of control"}, "[34]": {"target": "RAC-alpha serine/threonine-protein kinase (Homo sapiens) (UniProt P31749)", "assay": "Inhibition of PKBalpha at 10 uM relative to control; values are per cent of control"}, "[35]": {"target": "Mitogen-activated protein kinase 1 (Homo sapiens) (UniProt P28482)", "assay": "Inhibition of MAPK2/ERK2 at 10 uM relative to control; values are per cent of control"}, "[36]": {"target": "Mitogen-activated protein kinase 8 (Homo sapiens) (UniProt P45983)", "sequence (P45983 whole entry)": "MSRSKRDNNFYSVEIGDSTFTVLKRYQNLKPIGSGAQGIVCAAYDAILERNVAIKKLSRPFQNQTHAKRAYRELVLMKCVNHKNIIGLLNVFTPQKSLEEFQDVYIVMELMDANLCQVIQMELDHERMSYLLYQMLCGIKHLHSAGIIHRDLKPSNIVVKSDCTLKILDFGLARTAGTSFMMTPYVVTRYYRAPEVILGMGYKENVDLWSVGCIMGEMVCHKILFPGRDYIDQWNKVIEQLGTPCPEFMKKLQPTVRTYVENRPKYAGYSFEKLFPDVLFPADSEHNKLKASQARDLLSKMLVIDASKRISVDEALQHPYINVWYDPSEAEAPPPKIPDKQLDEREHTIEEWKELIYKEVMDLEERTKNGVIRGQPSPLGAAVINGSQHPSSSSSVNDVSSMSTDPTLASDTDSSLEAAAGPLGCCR", "assay": "Inhibition of JNK/SAPK1c at 10 uM relative to control; values are per cent of control"}, "[37]": {"target": "Mitogen-activated protein kinase 14 (Homo sapiens) (UniProt Q16539)", "sequence (Q16539 whole entry)": "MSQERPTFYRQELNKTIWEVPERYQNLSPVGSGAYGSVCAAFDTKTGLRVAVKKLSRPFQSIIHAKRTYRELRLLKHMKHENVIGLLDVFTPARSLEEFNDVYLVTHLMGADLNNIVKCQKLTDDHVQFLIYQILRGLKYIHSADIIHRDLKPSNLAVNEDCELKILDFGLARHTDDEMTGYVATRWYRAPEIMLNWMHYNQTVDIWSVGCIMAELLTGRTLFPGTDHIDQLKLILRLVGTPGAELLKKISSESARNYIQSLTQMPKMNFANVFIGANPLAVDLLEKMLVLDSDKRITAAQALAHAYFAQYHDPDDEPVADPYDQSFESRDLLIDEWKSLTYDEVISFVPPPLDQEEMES", "assay": "Inhibition of SAPK2a/p38 at 10 uM relative to control; values are per cent of control"}, "[38]": {"target": "Mitogen-activated protein kinase 11 (Homo sapiens) (UniProt Q15759)", "assay": "Inhibition of SAPK2b/p38--beta-2 at 10 uM relative to control; values are per cent of control"}},
  "note": "Active and inactive are the calls of the source. The calls are words filed in the database; no cut-off is given here.",
  "data": [
    {"smiles": "CN(C)c1nc2c(Br)c(Br)c(Br)c(Br)c2[nH]1", "values": [
      {"measurement": "DC50", "setting": "[1]", "result": 2.7, "unit": "µM"},
      {"measurement": "Activity", "setting": "[2]", "result": "inactive"},
      {"measurement": "IC50", "setting": "[3]", "result": 0.12, "unit": "µM"},
      {"measurement": "IC50", "setting": "[4]", "result": 10.5, "unit": "µM"},
      {"measurement": "IC50", "setting": "[5]", "result": 10.3, "unit": "µM"},
      {"measurement": "IC50", "setting": "[6]", "result": 3.57, "unit": "µM"},
      {"measurement": "IC50", "setting": "[7]", "result": 2.38, "unit": "µM"},
      {"measurement": "Activity", "setting": "[8]", "result": "Active"},
      {"measurement": "Activity", "setting": "[9]", "result": "Active"},
      {"measurement": "residual activity", "setting": "[10]", "result": 87, "unit": "%"},
      {"measurement": "residual activity", "setting": "[11]", "result": 91, "unit": "%"},
      {"measurement": "residual activity", "setting": "[12]", "result": 103, "unit": "%"},
      {"measurement": "residual activity", "setting": "[13]", "result": 73, "unit": "%"},
      {"measurement": "residual activity", "setting": "[14]", "result": 77, "unit": "%"},
      {"measurement": "residual activity", "setting": "[15]", "result": 65, "unit": "%"},
      {"measurement": "residual activity", "setting": "[16]", "result": 88, "unit": "%"},
      {"measurement": "residual activity", "setting": "[17]", "result": 52, "unit": "%"},
      {"measurement": "residual activity", "setting": "[18]", "result": 41, "unit": "%"},
      {"measurement": "residual activity", "setting": "[19]", "result": 109, "unit": "%"},
      {"measurement": "residual activity", "setting": "[20]", "result": 80, "unit": "%"},
      {"measurement": "residual activity", "setting": "[21]", "result": 29, "unit": "%"},
      {"measurement": "residual activity", "setting": "[22]", "result": 104, "unit": "%"},
      {"measurement": "residual activity", "setting": "[23]", "result": 53, "unit": "%"},
      {"measurement": "residual activity", "setting": "[24]", "result": 112, "unit": "%"},
      {"measurement": "residual activity", "setting": "[25]", "result": 73, "unit": "%"},
      {"measurement": "residual activity", "setting": "[26]", "result": 67, "unit": "%"},
      {"measurement": "residual activity", "setting": "[27]", "result": 69, "unit": "%"},
      {"measurement": "residual activity", "setting": "[28]", "result": 97, "unit": "%"},
      {"measurement": "residual activity", "setting": "[29]", "result": 2, "unit": "%"},
      {"measurement": "residual activity", "setting": "[30]", "result": 103, "unit": "%"},
      {"measurement": "residual activity", "setting": "[31]", "result": 81, "unit": "%"},
      {"measurement": "residual activity", "setting": "[32]", "result": 101, "unit": "%"},
      {"measurement": "residual activity", "setting": "[33]", "result": 95, "unit": "%"},
      {"measurement": "residual activity", "setting": "[34]", "result": 96, "unit": "%"},
      {"measurement": "residual activity", "setting": "[35]", "result": 77, "unit": "%"},
      {"measurement": "residual activity", "setting": "[36]", "result": 97, "unit": "%"},
      {"measurement": "residual activity", "setting": "[37]", "result": 85, "unit": "%"},
      {"measurement": "residual activity", "setting": "[38]", "result": 65, "unit": "%"}
    ]}
  ]
}
